Assay results taken from ChEMBL document CHEMBL2375307, “Synthesis and identification of β-aryloxyquinoline based diversely fluorine substituted N-aryl quinolone derivatives as a new class of antimicrobial, antituberculosis and antioxidant agents” (Eur J Med Chem, 2013).
Converted amounts (≈) assume the structure as drawn.

Columns and labels:
[1] = tested on: Mycobacterium tuberculosis; assay: Antitubercular activity against Mycobacterium tuberculosis H37Rv assessed as growth inhibition at 250 ug/mL after 12 to 28 days by Lowenstein-Jensen method relative to control; type: functional; details: read-out: GI
Summary of the method: (§1)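 Modified Lowenstein-Jensen method. Compound at 250 in DMSO added to liquid L-J medium, then sterilized by inspissation and incubated 24 h at 37 °C. Streaked with H37Rv harvested in 0.85% saline (5 × 10⁴ bacilli/tube) and incubated at 37 °C. Colonies read at 12, 22 and 28 days versus drug-free control; no colonies or <20 colonies scored as inhibition.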

[2] = tested on: Mycobacterium tuberculosis; assay: Antitubercular activity against Mycobacterium tuberculosis H37Rv assessed as growth inhibition after 12 to 28 days by Lowenstein-Jensen method; type: functional; summary of the method: as §1
[3] = Toxicity in brine shrimps cysts assessed as mortality at 5 ug/ml after 24 hrs relative to control; type: organism-based; details: artemia, in vivo
Salmonella typhi = assay: Antibacterial activity against Salmonella typhi MTCC 98 assessed as growth inhibition after overnight incubation by NCCLS broth microdilution method; type: functional, Salmonella enterica subsp. enterica serovar Typhi; details: Salmonella enterica
[4] = Toxicity in brine shrimps cysts assessed as mortality at 50 ug/mL after 24 hrs relative to control; type: organism-based; details: artemia, in vivo
Aspergillus fumigatus = assay: Antifungal activity against Aspergillus fumigatus MTCC 3008 assessed as growth inhibition after overnight incubation by NCCLS broth microdilution method; type: functional
Summary of the method: (§2)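 Broth microdilution per NCCLS in Mueller Hinton broth, compounds diluted in DMSO. Primary screen at 500, 250 and 200 µg/mL; actives retested at 100, 62.5, 50, 25 and 12.5 µg/mL. Tubes incubated overnight at 37 °C. […] Non-growing tubes subcultured overnight at 37 °C to judge bacteriostatic versus bactericidal action.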

Vibrio cholerae = assay: Antibacterial activity against Vibrio cholerae MTCC 3906 assessed as growth inhibition after overnight incubation by NCCLS broth microdilution method; type: functional
Candida albicans = assay: Antifungal activity against Candida albicans MTCC 227 assessed as growth inhibition after overnight incubation by NCCLS broth microdilution method; type: functional; summary of the method: as §2
[5] = Toxicity in brine shrimps cysts assessed as mortality at 10 ug/mL after 24 hrs relative to control; type: organism-based; details: artemia, in vivo
[6] = Toxicity in brine shrimps cysts assessed as mortality at 30 ug/mL after 24 hrs relative to control; type: organism-based; details: artemia, in vivo
Clostridium tetani = assay: Antibacterial activity against Clostridium tetani MTCC 449 assessed as growth inhibition after overnight incubation by NCCLS broth microdilution method; type: functional
[7] = Toxicity in brine shrimps cysts assessed as mortality at 40 ug/mL after 24 hrs relative to control; type: organism-based; details: artemia, in vivo
Escherichia coli = assay: Antibacterial activity against Escherichia coli MTCC 443 assessed as growth inhibition after overnight incubation by NCCLS broth microdilution method; type: functional; summary of the method: as §2
Bacillus subtilis = assay: Antibacterial activity against Bacillus subtilis MTCC 441 assessed as growth inhibition after overnight incubation by NCCLS broth microdilution method; type: functional; summary of the method: as §2
[8] = Toxicity in brine shrimps cysts assessed as mortality after 24 hrs relative to control; type: organism-based; details: artemia, in vivo
Streptococcus pneumoniae = assay: Antibacterial activity against Streptococcus pneumoniae MTCC 1936 assessed as growth inhibition after overnight incubation by NCCLS broth microdilution method; type: functional; summary of the method: as §2
[9] = Antioxidant activity of the compound assessed as ascorbic acid equivalent of ferric tripyridyl triazine reducing activity at 200 ug/mL after 15 mins by FRAP assay; type: functional
Summary of the method: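 FRAP, modified Benzie and Strain method. Fe(III)-TPTZ reagent made with TPTZ in 40 mM HCl, FeCl3 solution and acetate buffer pH 3.6. 200 µL sample solution mixed with 3 mL reagent and held 15 min at 37 °C. Fe(II)-TPTZ read at 593 nm against an ascorbic acid standard, expressed as ascorbic acid equivalents (mmol/100 g compound).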

[10] = Toxicity in brine shrimps cysts assessed as mortality at 20 ug/mL after 24 hrs relative to control; type: organism-based; details: artemia, in vivo

Structure (SMILES)	inhibition of growth at 250 µg/mL [1] [%]	MIC [2] [µg/mL]	mortality at 24 h, 5 ug/ml [3] [%]	MIC (Salmonella typhi) [µg/mL]	mortality at 24 h, 50 ug/mL [4] [%]	MIC (Aspergillus fumigatus) [µg/mL]	MIC (Vibrio cholerae) [µg/mL]	MIC (Candida albicans) [µg/mL]	mortality at 24 h, 10 ug/mL [5] [%]	mortality at 24 h, 30 ug/mL [6] [%]	MIC (Clostridium tetani) [µg/mL]	mortality at 24 h, 40 ug/mL [7] [%]	MIC (Escherichia coli) [µg/mL]	MIC (Bacillus subtilis) [µg/mL]	LC50 at 24 h [8] [µg/mL]	MIC (Streptococcus pneumoniae) [µg/mL]	Activity [9] [equiv]	mortality at 24 h, 20 ug/mL [10] [%]
CO[C@H]1/C=C/O[C@@]2(C)Oc3c(C)c(O)c4c(O)c(c(/C=N/N5CCN(C)CC5)c(O)c4c3C2=O)NC(=O)/C(C)=C\C=C\[C@H](C)[C@H](O)[C@@H](C)[C@@H](O)[C@@H](C)[C@H](OC(C)=O)[C@@H]1C [RIFAMPIN]	98	40 (≈ 48.6 µM)																
N#CC1=C(N)N(c2cccc(C(F)(F)F)c2)C2=C(C(=O)CCC2)C1c1cc2cc(Cl)ccc2nc1Oc1ccc(C#N)cc1 (centres undefined)	99	25 (≈ 40.8 µM)	0	200 (≈ 327 µM)	70	1000 (≈ 1630 µM)	62.5 (≈ 102 µM)	1000 (≈ 1630 µM)	10	40	200 (≈ 327 µM)	50	250 (≈ 408 µM)	200 (≈ 327 µM)	37.8 (≈ 61.7 µM)	62.5 (≈ 102 µM)	5.15	20
NNC(=O)c1ccncc1 [ISONIAZID]	99	0.2 (≈ 1.46 µM)																
Cc1ccc2nc(Oc3ccc(C#N)cc3)c(C3C(C#N)=C(N)N(c4cccc(C(F)(F)F)c4)C4=C3C(=O)CC(C)(C)C4)cc2c1 (centres undefined)	93	125 (≈ 202 µM)	10	100 (≈ 161 µM)	90	1000 (≈ 1610 µM)	125 (≈ 202 µM)	> 1000	30	70	250 (≈ 403 µM)	80	100 (≈ 161 µM)	100 (≈ 161 µM)	17.1 (≈ 27.7 µM)	125 (≈ 202 µM)	339	50
Cc1ccc2nc(Oc3ccc(C#N)cc3)c(C3C(C#N)=C(N)N(c4cc(F)ccc4F)C4=C3C(=O)CC(C)(C)C4)cc2c1 (centres undefined)	99	62.5 (≈ 106 µM)	0	200 (≈ 340 µM)	80	> 1000	25 (≈ 42.5 µM)	> 1000	10	50	100 (≈ 170 µM)	70	62.5 (≈ 106 µM)	200 (≈ 340 µM)	27.5 (≈ 46.8 µM)	100 (≈ 170 µM)	13.9	20
CC1(C)CC(=O)C2=C(C1)N(c1cccc(C(F)(F)F)c1)C(N)=C(C#N)C2c1cc2cc(Cl)ccc2nc1Oc1ccc(C#N)cc1 (centres undefined)	98	62.5 (≈ 97.6 µM)	10	125 (≈ 195 µM)	80	1000 (≈ 1560 µM)	100 (≈ 156 µM)	> 1000	20	50	250 (≈ 391 µM)	70	125 (≈ 195 µM)	250 (≈ 391 µM)	23.3 (≈ 36.5 µM)	125 (≈ 195 µM)	7.13	40
N#CC1=C(N)N(c2cc(F)ccc2F)C2=C(C(=O)CCC2)C1c1cc2ccccc2nc1Oc1ccc(C#N)cc1 (centres undefined)	10			250 (≈ 458 µM)		250 (≈ 458 µM)	200 (≈ 367 µM)	> 1000			125 (≈ 229 µM)		100 (≈ 183 µM)	100 (≈ 183 µM)		250 (≈ 458 µM)	16.4	
Cc1ccc2nc(Oc3ccc(C#N)cc3)c(C3C(C#N)=C(N)N(c4ccc(F)c(F)c4)C4=C3C(=O)CC(C)(C)C4)cc2c1 (centres undefined)	32			250 (≈ 425 µM)		1000 (≈ 1700 µM)	250 (≈ 425 µM)	> 1000			250 (≈ 425 µM)		200 (≈ 340 µM)	250 (≈ 425 µM)		200 (≈ 340 µM)	122	
N#CC1=C(N)N(c2ccc(F)c(F)c2)C2=C(C(=O)CCC2)C1c1cc2cc(Cl)ccc2nc1Oc1ccc(C#N)cc1 (centres undefined)	95	100 (≈ 172 µM)	20	250 (≈ 431 µM)	90	> 1000	100 (≈ 172 µM)	1000 (≈ 1720 µM)	40	70	200 (≈ 345 µM)	80	200 (≈ 345 µM)	125 (≈ 216 µM)	14.1 (≈ 24.3 µM)	200 (≈ 345 µM)	2.97	60
Cc1ccc2nc(Oc3ccc(C#N)cc3)c(C3C(C#N)=C(N)N(c4cccc(C(F)(F)F)c4)C4=C3C(=O)CCC4)cc2c1 (centres undefined)	38			250 (≈ 423 µM)		> 1000	100 (≈ 169 µM)	250 (≈ 423 µM)			125 (≈ 211 µM)		250 (≈ 423 µM)	200 (≈ 338 µM)		250 (≈ 423 µM)	253	
COc1ccc2nc(Oc3ccc(C#N)cc3)c(C3C(C#N)=C(N)N(c4cc(F)ccc4F)C4=C3C(=O)CCC4)cc2c1 (centres undefined)	35			100 (≈ 174 µM)		1000 (≈ 1740 µM)	250 (≈ 434 µM)	1000 (≈ 1740 µM)			125 (≈ 217 µM)		250 (≈ 434 µM)	200 (≈ 347 µM)		125 (≈ 217 µM)	278	
COc1ccc2nc(Oc3ccc(C#N)cc3)c(C3C(C#N)=C(N)N(c4cccc(C(F)(F)F)c4)C4=C3C(=O)CC(C)(C)C4)cc2c1 (centres undefined)	62			200 (≈ 315 µM)		500 (≈ 787 µM)	250 (≈ 393 µM)	1000 (≈ 1570 µM)			500 (≈ 787 µM)		125 (≈ 197 µM)	250 (≈ 393 µM)		200 (≈ 315 µM)	14.3	
COc1ccc2nc(Oc3ccc(C#N)cc3)c(C3C(C#N)=C(N)N(c4ccc(F)c(F)c4)C4=C3C(=O)CC(C)(C)C4)cc2c1 (centres undefined)	24			200 (≈ 331 µM)		> 1000	100 (≈ 166 µM)	> 1000			250 (≈ 414 µM)		62.5 (≈ 104 µM)	250 (≈ 414 µM)		250 (≈ 414 µM)	153	
